Measurements as given in ChEMBL document CHEMBL3091463, “Cytotoxic ent-kaurane diterpenoids from Salvia cavaleriei” (J Nat Prod, 2013).

How the values were obtained:
[1] = Cytotoxicity against human BEAS2B cells after 48 hrs by MTS assay; type: cell-based; details: BEAS-2B
SW480 = assay: Cytotoxicity against human SW480 cells after 48 hrs by MTS assay; type: functional, cell-based; details: SW480, 48 h
In short: (§1)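 Cells were kept in RPMI-1640 or DMEM with 10% FBS at 37 °C under 5% CO2 and seeded at 1 × 10^5 cells/mL, with adherent cells allowed 12 h to attach. Compounds were tested at 0.064, 0.32, 1.6, 8 and 40 μM, in triplicate, for 48 h at 37 °C. Cisplatin and paclitaxel were the positive controls. MTS was then added for 4 h and absorbance read at […]. IC50 was calculated by the Reed and Muench method.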

MCF7 = assay: Cytotoxicity against human MCF7 cells after 48 hrs by MTS assay; type: functional, cell-based; details: MCF7, 48 h; in short: as §1
A549 = assay: Cytotoxicity against human A549 cells after 48 hrs by MTS assay; type: functional, cell-based; details: A549, 48 h; in short: as §1
SMMC-7721 = assay: Cytotoxicity against human SMMC7721 cells after 48 hrs by MTS assay; type: functional, cell-based; details: SMMC-7721, 48 h; in short: as §1
HL-60 = assay: Cytotoxicity against human HL60 cells after 48 hrs by MTS assay; type: functional, cell-based; details: HL-60, 48 h; in short: as §1

C=C1C(=O)[C@@]23[C@H](O)C[C@@H]4C(C)(C)[C@@H](OC(C)=O)CC[C@@]4(C)[C@@H]2[C@H](O)C[C@@H]1[C@H]3O
IC50 [1]: 2800 nM
IC50 (SW480): 1400 nM
IC50 (MCF7): 3400 nM
IC50 (A549): 3500 nM
IC50 (SMMC-7721): 1100 nM
IC50 (HL-60): 2500 nM

C=C1C(=O)[C@@]23[C@H](O)C[C@@H]4C(C)(C)[C@@H](OC(C)=O)CC[C@@]4(C)[C@@H]2[C@@H](O)C[C@@H]1[C@H]3O
IC50 [1]: > 10000 nM
IC50 (SW480): 5500 nM
IC50 (MCF7): > 10000 nM
IC50 (A549): > 10000 nM
IC50 (SMMC-7721): 3800 nM
IC50 (HL-60): 9700 nM

C=C1C(=O)[C@@]23[C@H](O)C[C@@H]4C(C)(C)[C@@H](OC(C)=O)CC[C@@]4(C)[C@@H]2C(=O)C[C@@H]1[C@H]3O
IC50 [1]: 2000 nM
IC50 (SW480): 1600 nM
IC50 (MCF7): 2500 nM
IC50 (A549): 2700 nM
IC50 (SMMC-7721): 3000 nM
IC50 (HL-60): 2800 nM

C=C1C(=O)[C@@]23[C@H](O)C[C@@H]4C(C)(C)C(=O)CC[C@@]4(C)[C@@H]2[C@H](O)C[C@@H]1[C@H]3O
IC50 [1]: > 10000 nM
IC50 (SW480): 8100 nM
IC50 (MCF7): > 10000 nM
IC50 (A549): > 10000 nM
IC50 (SMMC-7721): > 10000 nM
IC50 (HL-60): > 10000 nM

C=C1C(=O)[C@@]23[C@H](O)C[C@@H]4C(C)(C)[C@@H](O)CC[C@@]4(C)[C@@H]2C(=O)C[C@@H]1[C@H]3O
IC50 [1]: > 10000 nM
IC50 (SW480): 7600 nM
IC50 (MCF7): > 10000 nM
IC50 (A549): > 10000 nM
IC50 (SMMC-7721): > 10000 nM
IC50 (HL-60): > 10000 nM

C=C1C(=O)[C@@]23[C@H](O)C[C@@H]4C(C)(C)C(=O)CC[C@@]4(C)[C@@H]2C(=O)C[C@@H]1[C@H]3O
IC50 [1]: 3100 nM
IC50 (SW480): 2200 nM
IC50 (MCF7): 3100 nM
IC50 (A549): 6400 nM
IC50 (SMMC-7721): 4900 nM
IC50 (HL-60): 3300 nM

C=C1C(=O)[C@@]23[C@H](O)C[C@@H]4C(C)(C)[C@@H](OC(C)=O)CC[C@@]4(C)[C@@H]2C=C[C@@H]1[C@H]3O
IC50 [1]: 880 nM
IC50 (SW480): 2800 nM
IC50 (MCF7): 1700 nM
IC50 (A549): 3100 nM
IC50 (SMMC-7721): 2800 nM
IC50 (HL-60): 2100 nM

C=C1C(=O)[C@@]23[C@H](O)C[C@@H]4C(C)(C)[C@@H](OC(C)=O)CC[C@@]4(C)[C@@H]2[C@@H]2O[C@@H]2[C@@H]1[C@H]3O
IC50 [1]: 730 nM
IC50 (SW480): 1800 nM
IC50 (MCF7): 3000 nM
IC50 (A549): 1100 nM
IC50 (SMMC-7721): 1300 nM
IC50 (HL-60): 650 nM

C=C1C(=O)[C@@]23[C@H](O)C[C@@H]4[C@@](C)(COC(C)=O)CCC[C@@]4(C)[C@@H]2C(=O)C[C@@H]1[C@H]3O
IC50 [1]: 870 nM
IC50 (SW480): 1700 nM
IC50 (MCF7): 1800 nM
IC50 (A549): 940 nM
IC50 (SMMC-7721): 960 nM
IC50 (HL-60): 710 nM

COC[C@H]1C(=O)[C@@]23[C@H](O)C[C@@H]4C(C)(C)[C@@H](OC(C)=O)CC[C@@]4(C)[C@@H]2C(=O)C[C@@H]1[C@H]3O
IC50 [1]: 2500 nM
IC50 (SW480): 2000 nM
IC50 (MCF7): 2500 nM
IC50 (A549): 2900 nM
IC50 (SMMC-7721): 4000 nM
IC50 (HL-60): 3700 nM

CCOC[C@@H]1C(=O)[C@@]23[C@H](O)C[C@@H]4C(C)(C)[C@@H](OC(C)=O)CC[C@@]4(C)[C@@H]2C(=O)C[C@@H]1[C@H]3O
IC50 [1]: > 10000 nM
IC50 (SW480): > 10000 nM
IC50 (MCF7): > 10000 nM
IC50 (A549): > 10000 nM
IC50 (SMMC-7721): > 10000 nM
IC50 (HL-60): > 10000 nM

CCOC[C@H]1C(=O)[C@@]23[C@H](O)C[C@@H]4C(C)(C)[C@@H](OC(C)=O)CC[C@@]4(C)[C@@H]2C(=O)C[C@@H]1[C@H]3O
IC50 [1]: 2800 nM
IC50 (SW480): 3000 nM
IC50 (MCF7): 3100 nM
IC50 (A549): 3500 nM
IC50 (SMMC-7721): 3500 nM
IC50 (HL-60): 3300 nM

COC[C@@H]1C(=O)[C@@]23[C@H](O)C[C@@H]4C(C)(C)C(=O)CC[C@@]4(C)[C@@H]2C(=O)C[C@@H]1[C@H]3O
IC50 [1]: > 10000 nM
IC50 (SW480): > 10000 nM
IC50 (MCF7): > 10000 nM
IC50 (A549): > 10000 nM
IC50 (SMMC-7721): > 10000 nM
IC50 (HL-60): > 10000 nM

COC[C@@H]1C(=O)[C@@]23[C@H](O)C[C@@H]4[C@@](C)(COC(C)=O)CCC[C@@]4(C)[C@@H]2C(=O)C[C@@H]1[C@H]3O
IC50 [1]: > 10000 nM
IC50 (SW480): 6700 nM
IC50 (MCF7): > 10000 nM
IC50 (A549): > 10000 nM
IC50 (SMMC-7721): > 10000 nM
IC50 (HL-60): > 10000 nM

COC[C@H]1C(=O)[C@@]23[C@H](O)C[C@@H]4[C@@](C)(COC(C)=O)CCC[C@@]4(C)[C@@H]2C(=O)C[C@@H]1[C@H]3O
IC50 [1]: 3000 nM
IC50 (SW480): 2600 nM
IC50 (MCF7): 2000 nM
IC50 (A549): 3000 nM
IC50 (SMMC-7721): 3500 nM
IC50 (HL-60): 2800 nM

CC(=O)O[C@H]1C(=O)[C@@]2(C)[C@H]([C@H](OC(=O)c3ccccc3)[C@]3(O)C[C@H](OC(=O)[C@H](O)[C@@H](NC(=O)c4ccccc4)c4ccccc4)C(C)=C1C3(C)C)[C@]1(OC(C)=O)CO[C@@H]1C[C@@H]2O [PACLITAXEL]
IC50 [1]: 580 nM
IC50 (SW480): < 8 nM
IC50 (MCF7): < 8 nM
IC50 (A549): < 8 nM
IC50 (SMMC-7721): < 8 nM
IC50 (HL-60): < 8 nM
